Rows were chosen to be rich in hits. Some 1.6% of all compounds tested hit in one or more screens of this group.
SUMO1-SIM PPI = modulators of SUMO1 protein-protein interactions, primary screen, biochemical, uHTS. Small ubiquitin-related modifier 1 (Homo sapiens), P63165. SUMO1 binding to a labelled peptide, TR-FRET, 1 h. inhibition, % at 20 µM. hit rate 0.33% among 360,000. AID 602429, 2012; in the data active means inhibition above about 37%
Target sequence (P63165 whole entry, looked up): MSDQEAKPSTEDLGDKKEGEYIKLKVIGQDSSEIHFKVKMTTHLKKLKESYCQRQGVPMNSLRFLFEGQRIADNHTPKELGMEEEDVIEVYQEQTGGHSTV
F508del corr = F508del CFTR correction, initial screen, CFBE line, single point; activity (quench increase), % at 7.58 µM; CFBE cells, YFP halide quenching; stimulated with forskolin plus potentiator P3; % fluorescence drop versus neutral controls; hit rate 0.36% among 350,000;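 active means mean added fluorescence quench of at least 8% versus neutral control, with both replicates also reaching 8%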;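 further: cells transiently co-express mutant CFTR-F508del with the halide-sensitive YFP; corrector assay measuring rescue of mutant channel to the surface after 24 h compound exposure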
Scp-1 inhibitor = Scp-1 phosphatase inhibitors, primary screen, biochemical, colorimetric, uHTS; Carboxy-terminal domain RNA polymerase II polypeptide A small phosphatase 1 (Homo …; Recombinant Scp1, phosphopeptide, malachite green phosphate absorbance; inhibition, % at 20 µM; hit rate 0.88% among 340,000; AID 493091, 2011;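 active means inhibition above about 50% at 20 µM, limit read from the data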;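 further: plate controls were DMSO wells with enzyme for no effect and wells lacking enzyme for full effect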
Target sequence (Q9GZU7 76-261 limits assumed): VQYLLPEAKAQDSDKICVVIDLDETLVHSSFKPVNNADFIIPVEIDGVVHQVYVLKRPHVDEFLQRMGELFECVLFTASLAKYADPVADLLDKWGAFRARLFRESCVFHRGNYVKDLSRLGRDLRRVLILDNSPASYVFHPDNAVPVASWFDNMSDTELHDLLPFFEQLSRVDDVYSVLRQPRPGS
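Incubation: 45 min enzyme reaction at room temperature / System: truncated SCP-1 phosphatase (76-261aa) / Reagent: Phospho 17-mer peptide substrate / Buffer or medium: Acidic Tris acetate buffer with magnesium and detergent / Signal: absorbance at 630 nm / Doses: one concentration, 20 µM, with 1.0% DMSO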
DNMT1 block = human DNMT1 methyltransferase inhibitors, primary screen, biochemical, molecular beacon, fluorescence, HinP1I cleavage, uHTS | inhibition (reported as % activation of signal), % at 10 µM | hit rate 0.83% among 360,000 | AID 588458, 2011; in the data active means inhibition above about 50%
STEP block = STEP phosphatase inhibitors, primary screen, biochemical, fluorescence intensity, uHTS | Tyrosine-protein phosphatase non-receptor type 5 (Homo sapiens), P54829 | recombinant STEP, OMFP fluorogenic substrate | inhibition, % at 20 µM | hit rate 0.25% among 360,000;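 active means inhibition at 20 µM, scaled per plate between control wells, above about 37%, limit read from the data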;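 further: 0% = DMSO with enzyme and substrate and 100% = substrate only without enzyme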
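Test system: STEP tyrosine phosphatase / Reagent: OMFP at 25 µM / Doses: 20 µM, 1% DMSO / Read-out: percent inhibition scaled to no-enzyme and uninhibited-enzyme controls, plate-pattern corrected / Detection: FITC-channel fluorescence of OMFP product / Medium: Bis-Tris buffer pH 6.0, 2.5 mM DTT, 0.005% Tween 20 / Schedule: 20 min at room temperature, dark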
LMPTP block = LMPTP phosphatase inhibitors, primary screen, biochemical, fluorescence intensity, uHTS; recombinant LMPTP-A, OMFP fluorogenic substrate; inhibition, % at 20 µM; hit rate 0.22% among 360,000; AID 651560, 2012;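 active means compounds that cut the enzyme signal by at least half of the control window in the single-dose screen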;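 further: plate controls were DMSO wells with enzyme plus substrate for no effect and substrate without enzyme for full effect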
Target sequence (P24666 whole entry, looked up): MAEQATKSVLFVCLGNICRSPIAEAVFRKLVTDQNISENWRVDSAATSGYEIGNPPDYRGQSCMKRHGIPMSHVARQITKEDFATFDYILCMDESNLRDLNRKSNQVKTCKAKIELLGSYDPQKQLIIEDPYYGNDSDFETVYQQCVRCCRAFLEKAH
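Assay system: LMPTP-A phosphatase enzyme | Input: 0.625 nM enzyme | Also added: Fluorogenic phosphatase substrate OMFP at 400 µM final | Compound dosing: One test concentration per compound, 20 µM, with 3% DMSO overall | Schedule: 50 min enzyme reaction at room temperature, protected from light | Signal: Fluorescence intensity | Benchmarks: no-enzyme and uninhibited controls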
DNMT1 inh conf = DNMT1 methyltransferase inhibitor retest, confirmation, biochemical, molecular beacon, fluorescence, single concentration | shares compounds with DNMT1 block | DNMT1 molecular beacon HinP1I cleavage | inhibition, % at 10 µM | hit rate 8% among 2,300;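 active means average inhibition of at least 30% in the single-concentration confirmation test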
Beacon interf = shows spectral interference in the DNMT1 beacon assay; shares compounds with DNMT1 block; hit rate 1% among 2,300; activation (fluorescence interference), % at 10 µM; DNMT1 molecular beacon spectral interference counterscreen, fluorescence 485/520;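 active means activation of at least 30% at 10 µM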;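 further: DNMT1 catalytic domain with a HinP1I cleavage step and a FAM/dabcyl DNA beacon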
Active calls of the source: *; . = no result shown; ! = repeats disagree.

SMILES | SUMO1-SIM PPI | F508del corr | Scp-1 inhibitor | DNMT1 block | STEP block | LMPTP block | DNMT1 inh conf | Beacon interf
O=C(C[C@@H]1CC[C@@H]2[C@H](COC[C@H](O)CN2C(=O)Nc2ccc(Cl)cc2)O1)NCc1ccncn1 | . | -1.8 | . | . | . | . | . | .
COc1ccc(C(=O)Nc2ccc(NC(=O)c3cccs3)cc2)cc1[N+](=O)[O-] | -5.1 | -1.1 | -2.7 | 44.3 | -2.3 | 0.4 | 0.5 | 1.9
Cn1c(-c2cccc(OCc3ccccc3)c2)nc2c1c(=O)[nH]c(=O)n2Cc1ccccc1 | -11.0 | . | -1.9 | 57.0* | -0.4 | -0.4 | 2.1 | -3.1
CCn1cc(C(=O)O)c(=O)c2cnc(N3CCN(C(=S)Nc4ccccc4)CC3)nc21 | 13.1 | -4.3 | -7.2 | -5.4 | 1.0 | 1.5 | . | .
CC(=O)c1c(O)cc(=O)n(-c2ccccc2)c1-c1ccc(Cl)cc1 | 1.4 | . | -6.3 | 9.9 | -1.0 | -0.1 | . | .
c1ccc(-c2nc(-n3nc4ccccc4n3)nc3ccccc23)cc1 | -6.3 | . | -17.8 | -3.8 | 3.0 | 6.2 | . | .
O=C(O)c1cccc(-n2cccc2/C=C2\NC(=O)N(Cc3ccc(F)cc3)C2=O)c1 | 1.8 | -1.5 | 45.8 | 107.2* | 6.1 | 3.6 | 15.7 | 3.0
OC[C@H]1[C@@H](c2ccccc2)C2(CN(CCC(F)(F)F)C2)N1Cc1ccncc1 | . | 0.2 | . | . | . | . | . | .
Cc1ccc(Cl)cc1NC(=O)C1CCCCC1C(=O)O (stereo not drawn) | -3.3 | . | -3.4 | 50.1* | -0.3 | 0.5 | 2.2 | 4.7
COc1ccccc1CNc1nc(NCc2cccc(OC)c2OC)c2sccc2n1 | -3.6 | -0.1 | . | -6.0 | 1.6 | 37.1 | . | .
Cc1cc2nc(CN(C)C(=O)C3CCC(=O)N(C4CCCC4)C3)[nH]c2cc1C (stereo not drawn) | 4.3 | 0.5 | . | 73.1* | -0.5 | 35.0 | 0.4 | 4.4
O=C(CN1CCOCC1)NCC[C@H]1CC[C@H](NC(=O)c2ccc3c(c2)OCO3)[C@H](CO)O1 | . | 1.5 | . | . | . | . | . | .
O=C(COC(=O)Cc1ccsc1)NCc1ccccc1 | 4.6 | . | 2.4 | 74.0* | 22.6 | -2.5 | 2.7 | 3.6
C[C@H]1CN([C@@H](C)CO)C(=O)c2cc(C#Cc3ccc(F)cc3)cnc2O[C@H]1CN(C)Cc1ccccn1 | . | 3.7 | . | . | . | . | . | .
CN(C)NC1=CC(=[N+]2CCCC2)CC(C)(C)C1 | -2.0 | 2.5 | -3.0 | 1.6 | -0.8 | -0.9 | . | .
CCOC(=O)C1CCN(c2c(NCCCN3CCCCC3)c(=O)c2=O)CC1 | -1.6 | 1.8 | -7.4 | 92.8* | 2.9 | -0.4 | 3.7 | 2.4
COc1ccc(NC(=O)N(C)C[C@@H]2Oc3ccc(N(C)C)cc3CC(=O)N([C@H](C)CO)C[C@H]2C)cc1 | . | -3.0 | . | . | . | . | . | .
Cc1sc(NC(=O)CSc2nnc(-c3ccccc3)o2)c(C#N)c1C | 2.9 | . | -6.9 | 2.1 | 1.9 | 0.3 | . | .
O=C(c1ccccc1F)N1CCCC(N2CCN(Cc3ccc4c(c3)OCO4)CC2)C1 (stereo not drawn) | 1.8 | -0.1 | . | 2.3 | 3.1 | -1.3 | . | .
Cc1cc(C)cc(-n2c3nc4ccccc4nc3c3c(=O)n(Cc4ccco4)cnc32)c1 | -0.2 | . | 4.6 | 98.1* | 2.0 | 56.3* | -0.1 | -3.8
CCC(=O)N1[C@H](CO)[C@@H](c2ccc(-c3ccc(F)cc3)cc2)[C@@H]1CNC(C)=O | . | 0.3 | . | . | . | . | . | .

Source: PubChem BioAssay (several laboratories)
